Assay results pooled from the literature.
Lines come from different studies, so protocols differ.
CSF1R: Macrophage colony-stimulating factor 1 receptor (CSF1R, Homo sapiens, UniProt P07333)
CSF1R autoinhibited: Macrophage colony-stimulating factor 1 receptor, autoinhibited (CSF1R, Homo sapiens, UniProt P07333)

| Structure (SMILES) | target | assay | conditions | quantity | value |
| --- | --- | --- | --- | --- | --- |
| CN(C)C1CCN(CC#Cc2nn(C3CCCC3)c3nc(NCc4ccccc4)ncc23)C1 (stereo not drawn) | CSF1R | enzyme activity, inhibitor, FRET | 10 µM | inhibition | 107% |
| Oc1cccc(-c2nc(N3CCOCC3)c3oc4ncccc4c3n2)c1 | CSF1R | cell-free assay | 0.5 µM | remaining signal | 108% |
| COc1cc(-c2cn(C3CCc4ccccc4N(CC(F)(F)F)C3=O)nn2)ccc1-n1ccc(C)n1 (stereo not drawn) | CSF1R | cell-free assay, competition with immobilised ligand | 1 µM | remaining binding | 92% |
| O=Nc1c(-c2c(O)[nH]c3ccccc23)[nH]c2ccccc12 | CSF1R | cell-free assay | 0.5 µM | remaining signal | 83.2% |
| Cc1nc(C2CCN(C(=O)c3ccc(OC(F)(F)F)cc3N)CC2)c2ncc(N3CCN(C)CC3)cc2n1 | CSF1R autoinhibited | cell-free assay, competition with immobilised ligand | 1 µM | remaining binding | 94% |
| C=CC(=O)Nc1cc(Nc2nccc(Nc3cc(Cl)c(F)cc3C(C)(C)O)n2)c(OC)cc1N1CC[C@@H](N(C)C)C1 | CSF1R | enzyme activity, inhibitor | 1 µM | inhibition | 13% |
| CC(C)(C)c1nc2c(s1)c1nc(N)ncc1c1ccc(NS(=O)(=O)c3c(F)cccc3F)c(F)c12 | CSF1R | enzyme activity, inhibitor, radiometric | 1 µM | remaining activity | 109% |
| CS(=O)(=O)Nc1cccc(-c2csc(NC(=O)CSc3nc4nccnc4c(=O)n3CCc3ccccc3)n2)c1 | CSF1R | enzyme activity, inhibitor | 10 µM | inhibition | 8% |
| COc1cc2ncnc(Nc3ccc(Oc4ccccc4)cc3C)c2cc1OC | CSF1R | enzyme activity, inhibitor | 1 µM | inhibition | 24% |
| O=C1NC(=O)c2cc(Nc3ccc(F)cc3)c(Nc3ccc(F)cc3)cc21 | CSF1R | cell-free assay | 0.5 µM | remaining signal | 104% |
| Cc1sc(C(=O)NC2COC2)cc1-n1cc(NC(=O)Nc2c(F)cccc2Cl)cn1 | CSF1R | enzyme activity, inhibitor | 10 µM | remaining activity | 103% |
| CC/C(=N\NC(=O)NCc1cccc(O)c1)c1ccc(O)c(C)c1O | CSF1R | enzyme activity, inhibitor | 0.1 µM | inhibition | -4.4% |
| FC(F)(F)c1ccc2c(c1)nc(-c1cccnc1)n2C1CC1 | CSF1R autoinhibited | cell-free assay, competition with immobilised ligand | 1 µM | remaining binding | 89% |
| Cc1cnc(NC2CCOCC2)nc1-n1cnc(C(=O)NC(CN)c2cc(F)cc(Cl)c2)c1 (stereo not drawn) | Macrophage colony-stimulating factor 1 receptor (CSF1R, Homo sapiens, UniProt P07333, Y969C) | enzyme activity, inhibitor, radiometric | 1 µM | remaining activity | 101% |
| COc1ccc2cc(OCC3(C(=O)O)CN(C(=O)c4ccc(F)cc4)C3)ccc2c1 | CSF1R | cell-free assay, competition with immobilised ligand | 1 µM | remaining binding | 100% |
| CCN(CC)CCNC(=O)c1c(C)[nH]c(/C=C2\C(=O)Nc3ccc(F)cc32)c1C | CSF1R | cell-free assay | 10 µM | inhibition | 98% |
| Nc1ncnc2occ(-c3ccc(NC(=O)Nc4cc(C(F)(F)F)ccc4F)cc3)c12 | CSF1R | cell-free assay | 20 µM | remaining signal | 0% |
| CO[C@@H](C)c1c(Nc2ccc([C@H](N(C)C(=O)C3CCS(=O)(=O)CC3)C(F)(F)F)cc2)cnc2cc(Cl)nn12 | CSF1R | cell-free assay, competition with immobilised ligand | 1 µM | remaining binding | 77% |
| Cc1cc(NC(=O)c2cccc3cc(-c4cccc5[nH]nc(N)c45)ccc23)ccc1F | CSF1R | enzyme activity, inhibitor | 0.1 µM | activity vs control | 7% |
| COc1cc(-c2cn(C3CCc4c(F)cccc4N(CC(F)(F)F)C3=O)nn2)ccc1-n1cnc(C)c1 (stereo not drawn) | CSF1R | cell-free assay, competition with immobilised ligand | 1 µM | remaining binding | 86% |
| CNC(=O)c1cc2c(Oc3ccc(NC(=O)C4(C(=O)Nc5ccc(F)cc5)CC4)cc3)ccnc2cc1OC | CSF1R | enzyme activity, inhibitor, radiometric | 1 µM | inhibition | 98% |
